From ChEMBL document CHEMBL1148785, “Second generation tetrahydroquinoline-based protein farnesyltransferase inhibitors as antimalarials” (J Med Chem, 2007)

Columns and labels:
Plasmodium falciparum [1] = test: Inhibition of Plasmodium falciparum protein farnesyltransferase at 50 nM by scintillation proximity assay
Plasmodium falciparum [2] = test: Inhibition of Plasmodium falciparum protein farnesyltransferase at 5 nM by scintillation proximity assay
Plasmodium falciparum [3] = test: Inhibition of Plasmodium falciparum protein farnesyltransferase at 0.5 nM by scintillation proximity assay
Plasmodium falciparum [4] = test: Antimalarial activity against Plasmodium falciparum 3D7; type: functional; conditions: Plasmodium falciparum, 3D7; read-out: ED50 (the source's name)
Method in brief: (§1)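 Asynchronous culture in type A+ erythrocytes at 0.5% parasitemia and 0.5% hematocrit, grown in RPMI-1640 with 20% heat-inactivated human A+ plasma. Compound was serially diluted from a top final 5 µM, with DMSO vehicle as 100% growth. Plates ran 48 h at 37 °C under 5% CO2/5% O2/90% N2, then [3H]-hypoxanthine (0.3 µCi) for 24 h. Filter-harvested counts were corrected for the uninfected-RBC background. ED50 by linear regression; duplicates averaged.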

Plasmodium falciparum [5] = test: Antimalarial activity against Plasmodium falciparum K1; type: functional; conditions: Plasmodium falciparum, K1; read-out: ED50 (the source's name); method in brief: as §1

| SMILES | inhibition (Plasmodium falciparum [1]) [%] | inhibition (Plasmodium falciparum [2]) [%] | inhibition (Plasmodium falciparum [3]) [%] | EC50 (Plasmodium falciparum [4]) [nM] | EC50 (Plasmodium falciparum [5]) [nM] |
| --- | --- | --- | --- | --- | --- |
| Cn1cnc(CN2CC(N(CC(=O)NC(C)(C)C)S(=O)(=O)c3cn(C)cn3)Cc3cc(-c4ccccc4)ccc32)c1 (stereo not given) | 97 | 73 | 23 | 381 | 395 |
| Cn1cncc1CN1CC(N(Cc2ccccc2F)S(=O)(=O)c2ccccc2)Cc2cc(C#N)ccc21 (stereo not given) | 86 | 44 | 10 | 730 | 750 |
| Cn1cncc1CN1CC(N(Cc2ccccc2F)C(=O)C2CC2)Cc2cc(C#N)ccc21 (stereo not given) | 33 | 0 | 0 | 950 | 2000 |
| CN(C)S(=O)(=O)N(Cc1ccccc1F)C1Cc2cc(C#N)ccc2N(Cc2cncn2C)C1 (stereo not given) | 62 | 10 | 8 | 360 | 3600 |
| COC(=O)N1CCC(CN(C2Cc3cc(C#N)ccc3N(Cc3cncn3C)C2)S(=O)(=O)C2CC2)CC1 (stereo not given) | 37 | 3 | 0 | > 5000 | 3950 |
| Cn1cnc(S(=O)(=O)N(Cc2ccc(-n3cncn3)cc2)C2Cc3cc(C#N)ccc3N(Cc3cncn3C)C2)c1 (stereo not given) | 93 | 54 |  | 330 | 340 |
| Cn1cncc1CN1CC(N(Cc2cccc(-n3cncn3)c2)S(=O)(=O)c2ccccn2)Cc2cc(C#N)ccc21 (stereo not given) | 53 | 11 |  | 450 | 590 |
| Cn1cncc1CN1CC(N(Cc2ccc(Br)cc2)S(=O)(=O)c2ccccn2)Cc2cc(C#N)ccc21 (stereo not given) | 66 | 15 |  | 520 | 750 |
| Cn1cncc1CN1CC(N(CC(N)=O)S(=O)(=O)c2ccccn2)Cc2cc(C#N)ccc21 (stereo not given) | 82 | 37 |  | 1600 | 2200 |

Molecules with a lower EC50 (Plasmodium falciparum [4]), results first:

| inhibition (Plasmodium falciparum [1]) [%] | inhibition (Plasmodium falciparum [2]) [%] | inhibition (Plasmodium falciparum [3]) [%] | EC50 (Plasmodium falciparum [4]) [nM] | EC50 (Plasmodium falciparum [5]) [nM] | SMILES |
| --- | --- | --- | --- | --- | --- |
| 96 | 17 | 89 | 75 | 55 | CC(C)S(=O)(=O)N1CCC(CN(C2Cc3cc(C#N)ccc3N(Cc3cncn3C)C2)S(=O)(=O)c2ccccn2)CC1 (stereo not given) |
| 98 | 87 | 18 | 140 | 75 | Cc1c(S(=O)(=O)N(CC2CCN(C(=O)OC(C)(C)C)CC2)C2Cc3cc(C#N)ccc3N(Cc3cncn3C)C2)ncn1C (stereo not given) |
| 98 | 78 | 27 | 320 | 270 | CN(CCCCN(C1Cc2cc(C#N)ccc2N(Cc2cncn2C)C1)S(=O)(=O)c1ccccn1)C(=O)OC(C)(C)C (stereo not given) |
| 95 | 80 | 24 | 260 | 400 | COC(=O)N1CCC(CN(C2Cc3cc(C#N)ccc3N(Cc3cncn3C)C2)S(=O)(=O)c2cccc3cccnc23)CC1 (stereo not given) |
| 100 | 100 | 84 | < 20 | < 20 | Cn1cncc1CN1CC(N(Cc2ccc(S(C)(=O)=O)cc2)S(=O)(=O)c2cncn2C)Cc2cc(C#N)ccc21 (stereo not given) |
| 99 | 98 | 54 | 1.8 | 1.8 | Cn1cnc(S(=O)(=O)N(CCn2cccc2)C2Cc3cc(C#N)ccc3N(Cc3cncn3C)C2)c1 (stereo not given) |
| 99 | 91 | 38 | 165 | 330 | Cn1cncc1CN1CC(N(Cc2ccc(S(C)(=O)=O)cc2)S(=O)(=O)c2ccccc2)Cc2cc(C#N)ccc21 (stereo not given) |
| 99 | 93 | 36 | 71 | 75 | Cn1cnc(S(=O)(=O)N(Cc2ccccc2C(F)(F)F)C2Cc3cc(C#N)ccc3N(Cc3cncn3C)C2)c1 (stereo not given) |
|  | 45 | 22 | 150 | 140 | Cn1cnc(S(=O)(=O)N(CC(=O)OC(C)(C)C)C2Cc3cc(C#N)ccc3N(Cc3cncn3Cc3ccccc3)C2)c1 (stereo not given) |
